pEC50, pKi: −log10 of the molar value. Activity calls are given as the source filed them. The rule behind the calls is not given here.
Columns and labels:
[1] = biological target: T1, Transient receptor potential cation channel subfamily V member 1 (Homo sapiens, UniProt Q8NER1); assay: Displacement of [3H]RTX from recombinant human TRPV1 expressed in CHO cells incubated for 60 mins by liquid scintillation counter; format: cell-based
In short: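 Pellets from human TRPV1 CHO cells (Tet-Off, induced 48 h) in DPBS with Ca2+/Mg2+ and BSA 0.25 mg/mL. Incubated with [3H]RTX 100 pM and varied competitor, 60 min at 37 °C. Nonspecific binding defined with unlabelled RTX 100 nM. Chilled, glycoprotein added, membranes pelleted by centrifugation, scintillation counted. Ki from Hill equation fit. Mean of ≥3 experiments.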

Mu-type opioid receptor = Mu-type opioid receptor (Homo sapiens, UniProt P35372); assay: Displacement of [3H]-DAMGO from full length human MOR expressed in chem5 cells incubated for 60 mins by liquid scintillation counter; format: cell-based
Mu-type opioid receptor, sequence (P35372 whole entry): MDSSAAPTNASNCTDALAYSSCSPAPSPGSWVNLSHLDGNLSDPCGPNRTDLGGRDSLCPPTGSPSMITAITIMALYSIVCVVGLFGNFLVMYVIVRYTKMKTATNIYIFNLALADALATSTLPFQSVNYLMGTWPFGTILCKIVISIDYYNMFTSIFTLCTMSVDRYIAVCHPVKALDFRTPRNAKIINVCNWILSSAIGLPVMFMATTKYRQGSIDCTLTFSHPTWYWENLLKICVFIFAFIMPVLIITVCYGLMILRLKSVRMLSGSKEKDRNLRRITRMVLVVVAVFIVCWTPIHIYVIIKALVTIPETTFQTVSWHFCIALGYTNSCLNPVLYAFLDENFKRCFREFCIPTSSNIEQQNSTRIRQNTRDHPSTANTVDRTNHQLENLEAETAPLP

[2] = biological target: T1, Transient receptor potential cation channel subfamily V member 1; assay: Agonist activity at recombinant human TRPV1 expressed in CHO cells assessed as increase in calcium uptake incubated for 5 mins in presence of 45Ca2+ and capsaicin by liquid scintillation counter; format: cell-based; details: for EC50: cho
[3] = biological target: T1, Transient receptor potential cation channel subfamily V member 1; assay: Antagonist activity at recombinant human TRPV1 expressed in CHO cells assessed as as inhibition of capsaicin-induced calcium uptake incubated for 5 mins in presence of 45Ca2+ by liquid scintillation counter; format: cell-based
In short: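 CHO cells stably expressing human TRPV1 (Tet-Off) induced 48 h in tetracycline-free medium. Uptake run in DMEM with BSA 0.25 mg/mL and 45Ca2+ 37 kBq/mL, with capsaicin 30 nM plus increasing test concentrations, 5 min at 37 °C. Cells washed, lysed in RIPA, counted. Four wells per point, Hill fit. ID50 converted to Ki by Cheng-Prusoff. Mean of ≥3 experiments.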

Mus musculus [4] = assay: Antinociceptive activity in ip dosed ICR mouse assessed as reduction in capsaicin-induced paw licking pretreated for 30 mins followed by capsaicin treatment and measured for 5 mins; format: functional, organism-based
In short: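 Male ICR mice, 20-25 g, in groups of 3-4. Compound or vehicle given i.p. 30 min before intraplantar capsaicin (3 μg/paw in 10 μl) into the right hind paw. Time spent licking the injected paw is recorded over 5 min. Results are given as mean ± SEM and compared with vehicle.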

Mus musculus [5] = assay: Antinociceptive activity in ip dosed ICR mouse assessed as reduction in pain response of paw licking and biting pretreated for 30 mins followed by formalin treatment and measures after 20 to 30 mins by formalin test; format: functional
In short: (§1)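 Male ICR mice, 20-25 g, 6-8 per group. Compound i.p. 30 min before 20 μL of 2% formalin in 0.9% saline into dorsal right hindpaw. Licking and biting time summed per 5 min block over 30 min. Early phase 0-5 min, late phase 20-30 min. ED50 derived from dose-response.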

Mus musculus [6] = assay: Antinociceptive activity in ICR mouse assessed as reduction in capsaicin-induced paw licking at 20 mg/kg, ip pretreated for 30 mins followed by capsaicin treatment and measured for 5 mins relative to control; format: functional
In short: (§2)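 Male ICR mice, 20-25 g, 3-4 per group. Pretreated i.p. with compound or vehicle 30 min before intraplantar capsaicin 3 μg/paw in 10 μL into right hind paw. Licking time recorded for 5 min and expressed as % inhibition versus vehicle. Mean ± SEM.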

Mus musculus [7] = assay: Antinociceptive activity in ICR mouse assessed as reduction in capsaicin-induced paw licking at 40 mg/kg, ip pretreated for 30 mins followed by capsaicin treatment and measured for 5 mins relative to control; format: functional; in short: as §2
Mus musculus [8] = assay: Antinociceptive activity in ip dosed ICR mouse assessed as reduction in pain response of paw licking and biting pretreated for 30 mins followed by formalin treatment and measures after 0 to 5 mins by formalin test; format: functional; in short: as §1
Mus musculus [9] = assay: (§3) Antinociceptive activity in ICR mouse assessed as reduction in paw licking time at 30 mg/kg, ip pretreated with 10 mg/kg, ip mu opioid receptor antagonist, naloxone 15 mins prior to compound treatment and 30 mins later treated with formalin and measured after 20 to 30 mins by formalin test relative to control; format: functional
In short: (§4)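 Male ICR mice, 20-25 g, 3-4 per group. Naloxone 10 mg/kg i.p. given 15 min before test article or vehicle i.p. Formalin paw test 30 min later: 20 μL of 2% formalin into right hindpaw. Licking scored at 0-5 min and 20-30 min and compared with vehicle. Mean ± SEM.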

Mus musculus [10] = assay: Antinociceptive activity in ICR mouse assessed as reduction in paw licking time at 30 mg/kg, ip pretreated for 30 mins followed by formalin treatment and measures after 0 to 5 mins by formalin test relative to control; format: functional
In short: (§5)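 Male ICR mice, 20-25 g. Compound i.p. 30 min before 20 μL of 2% formalin in 0.9% saline into dorsal right hindpaw. Licking time scored at 0-5 min (early) and 20-30 min (late) and expressed as % decrease versus vehicle. n = 3-4, mean ± SEM.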

Mus musculus [11] = assay: as §3, with “after 0” for “after 20”, “to 5” for “to 30”; format: functional; in short: as §4
Mus musculus [12] = assay: Antinociceptive activity in ICR mouse assessed as reduction in paw licking time at 30 mg/kg, ip pretreated for 30 mins followed by formalin treatment and measures after 20 to 30 mins by formalin test relative to control; format: functional; in short: as §5
Mus musculus [13] = assay: Antinociceptive activity in ICR mouse assessed as reduction of pain behaviour at 40 mg/kg, ip pretreated for 30 mins followed by formalin treatment and measured after 20 to 30 mins by formalin test; format: functional, organism-based
In short: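 Male ICR mice, 20-25 g, in groups of 6-8. Compound given i.p. 30 min before 20 μL of 2% formalin in 0.9% saline injected into the dorsal right hindpaw. Licking and biting time is summed in 5-min blocks over 30 min. Late phase is 20-30 min after injection.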

T1 sequence (Q8NER1 whole entry): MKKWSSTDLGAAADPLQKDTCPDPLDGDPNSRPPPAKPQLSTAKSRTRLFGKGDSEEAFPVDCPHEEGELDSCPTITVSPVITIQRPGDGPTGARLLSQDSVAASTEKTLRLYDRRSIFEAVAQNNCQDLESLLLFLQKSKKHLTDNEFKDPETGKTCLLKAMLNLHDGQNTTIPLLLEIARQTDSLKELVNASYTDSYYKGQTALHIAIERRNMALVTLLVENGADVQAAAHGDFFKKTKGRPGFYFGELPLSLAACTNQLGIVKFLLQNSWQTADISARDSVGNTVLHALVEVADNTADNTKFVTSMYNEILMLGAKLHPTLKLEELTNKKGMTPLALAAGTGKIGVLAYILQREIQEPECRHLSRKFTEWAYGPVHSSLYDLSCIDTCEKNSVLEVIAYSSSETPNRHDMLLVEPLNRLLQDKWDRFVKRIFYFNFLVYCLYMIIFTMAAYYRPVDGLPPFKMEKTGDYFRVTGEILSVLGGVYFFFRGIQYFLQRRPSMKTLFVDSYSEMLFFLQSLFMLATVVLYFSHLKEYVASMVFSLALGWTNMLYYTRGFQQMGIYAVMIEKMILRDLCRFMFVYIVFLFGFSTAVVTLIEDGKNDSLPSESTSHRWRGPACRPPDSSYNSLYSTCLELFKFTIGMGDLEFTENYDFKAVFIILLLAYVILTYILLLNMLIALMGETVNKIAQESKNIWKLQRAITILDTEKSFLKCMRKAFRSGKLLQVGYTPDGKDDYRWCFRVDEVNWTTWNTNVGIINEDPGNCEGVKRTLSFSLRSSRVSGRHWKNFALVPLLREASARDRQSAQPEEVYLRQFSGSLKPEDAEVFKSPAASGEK

| Compound | pKi [1] | pKi (Mu-type opioid receptor) | EC50 [2] | further results |
| --- | --- | --- | --- | --- |
| CN(C)C1(Cc2ccccc2)CCN(c2cc(C(F)(F)F)ccc2CNC(=O)Nc2cccc3ccncc23)CC1 | 7.91 | 6.69 | Not Active | – |
| CN(C)C1(Cc2ccccc2)CCN(c2cc(C(F)(F)F)ccc2CNC(=O)Nc2ccc(CNS(C)(=O)=O)c(F)c2)CC1 | 7.79 | 6.49 | Not Active | – |
| CN(C)C1(Cc2ccccc2)CCN(c2cc(C(F)(F)F)ccc2CNC(=O)Nc2cccc3c(=O)[nH]ccc23)CC1 | 6.95 | 6.98 | – | Ki [3]: Not Active; pEC50 ([2]; read-out: EC50): 7.36 |
| CN(C)C1(Cc2ccccc2)CCN(c2cc(C(F)(F)F)ccc2CNC(=O)NCc2ccc(NS(C)(=O)=O)c(F)c2)CC1 | 6.58 | 7.12 | Not Active | – |
| CN(C)C1(Cc2ccccc2)CCN(c2cc(C(F)(F)F)ccc2CNC(=O)Nc2ccc(CO)c(F)c2)CC1 | 7.55 | 6.62 | Not Active | – |
| CN(C)C1(Cc2ccccc2)CCN(c2cc(C(F)(F)F)ccc2CNC(=O)Nc2ccc3cccnc3c2)CC1 | 7.85 | 6.78 | Not Active | – |
| CN(C)C1(Cc2ccccc2)CCN(c2cc(C(F)(F)F)ccc2CNC(=O)Nc2ccc3c(c2)OCC3)CC1 | 7.38 | 6.65 | Not Active | – |
| CN(C)C1(Cc2ccccc2)CCN(c2cc(C(F)(F)F)ccc2CNC(=O)Nc2cccc3cnccc23)CC1 | 9.17 | 6.29 | Not Active | – |
| CN(C)C1(Cc2ccccc2)CCN(c2cc(C(F)(F)F)ccc2CNC(=O)Nc2ccc(NS(C)(=O)=O)c(F)c2)CC1 | 5.94 | 6.43 | Not Active | inhibition [3]: Active |
| CN(C)C1(Cc2ccccc2)CCN(c2cc(C(F)(F)F)ccc2CNC(=O)Nc2cccc3[nH]c(=O)ccc23)CC1 | 8.78 | 6.62 | Not Active | – |
| CN(C)C1(Cc2ccccc2)CCN(c2cc(C(F)(F)F)ccc2CNC(=O)Nc2ccc(CNS(N)(=O)=O)c(F)c2)CC1 | 7.82 | 7.14 | Not Active | – |
| CN(C)C1(Cc2ccccc2)CCN(c2cc(C(F)(F)F)ccc2CNC(=O)Nc2ccc3ccncc3c2)CC1 | 8.13 | 6.75 | Not Active | – |
| CC(C(=O)NCc1ccc(C(F)(F)F)cc1N1CCC(Cc2ccccc2)(N(C)C)CC1)c1ccc(NS(C)(=O)=O)c(F)c1 (configuration not stated) | 8.42 | 6.37 | Not Active | – |
| CN(C)C1(Cc2ccccc2)CCN(c2cc(C(F)(F)F)ccc2CNC(=O)Nc2ccc3cnccc3c2)CC1 | 7.21 | 7.77 | Not Active | – |
| CN(C)C1(Cc2ccccc2)CCN(c2cc(C(F)(F)F)ccc2CNC(=O)Nc2cccc3ncccc23)CC1 | 7.97 | 7.54 | Not Active | inhibition (Mus musculus [4]): Dose-dependent effect; Activity (Mus musculus [5]): Dose-dependent effect; ED50 (Mus musculus [5]): 10.5 mg/kg; inhibition in vivo at 20 mg/kg (Mus musculus [6]): 64.8%; inhibition in vivo at 40 mg/kg (Mus musculus [7]): 89.6%; Activity (Mus musculus [8]): Dose-dependent effect; ED50 (Mus musculus [8]): 23.9 mg/kg; inhibition (INH) (Mus musculus [9]): 47.9%; inhibition in vivo at 30 mg/kg (Mus musculus [10]): 52.5%; inhibition (INH) (Mus musculus [11]): 5.7%; inhibition in vivo at 30 mg/kg (Mus musculus [12]): 90.2%; inhibition (Mus musculus [13]): Active |
| CN(C)C1(Cc2ccccc2)CCN(c2cc(C(F)(F)F)ccc2CNC(=O)Nc2cccc3c2CC(O)CC3)CC1 (configuration not stated) | 9.02 | 6.58 | Not Active | – |
| CN(C)C1(Cc2ccccc2)CCN(c2cc(C(F)(F)F)ccc2CNC(=O)Nc2cccc3ccc(O)cc23)CC1 | 9.34 | 6.86 | Not Active | – |
| CC1CCN(c2nc(C(F)(F)F)ccc2CNC(=O)[C@@H](C)c2ccc(NS(C)(=O)=O)c(F)c2)CC1 (racemic) | 8.10 | – | Not Active | – |

Reference: ChEMBL document CHEMBL4406835, “Discovery of dual-acting opioid ligand and TRPV1 antagonists as novel therapeutic agents for pain” (Eur J Med Chem, 2019)
